Test results as given in ChEMBL document CHEMBL1132282, “Discovery of novel non-peptide CCR1 receptor antagonists” (J Med Chem, 1999).

Tests used:
[1] = target: T1, C-C chemokine receptor type 1 (Homo sapiens, UniProt P32246); assay: Inhibition of [125I]-MIP-1 alpha binding to recombinant human C-C chemokine receptor type 1 expressed in HEK293 cells; assay type: cell-based
T1 sequence (P32246 whole entry): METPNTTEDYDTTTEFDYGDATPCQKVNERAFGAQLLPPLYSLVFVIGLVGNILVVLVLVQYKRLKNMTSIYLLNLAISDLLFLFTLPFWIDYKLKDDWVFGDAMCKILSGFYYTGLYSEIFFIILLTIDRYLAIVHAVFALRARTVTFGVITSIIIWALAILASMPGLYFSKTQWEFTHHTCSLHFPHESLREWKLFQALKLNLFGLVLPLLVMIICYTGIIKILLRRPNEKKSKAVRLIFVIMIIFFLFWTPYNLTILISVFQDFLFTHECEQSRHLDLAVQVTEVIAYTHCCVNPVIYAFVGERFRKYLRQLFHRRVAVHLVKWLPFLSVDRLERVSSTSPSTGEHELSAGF

[2] = target: T1, C-C chemokine receptor type 1; assay: Inhibition of MIP-1-alpha-induced intracellular calcium mobilization in HEK293 cells expressing human CCR1 receptor; assay type: functional, cell-based
Procedure, shortened: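 HEK-293 cells overexpressing human CCR1 plated at 80 000 cells/well on poly-D-lysine, cultured one day, loaded with 4 μM Fluo-3 for 1 h at 37 °C in HBSS/Hepes with probenecid, then washed. Compound pretreatment 10 min at 37 °C, then 30 nM MIP-1α stimulation. FLIPR fluorescence read over 3 min at 37 °C. Six-concentration dose curves give IC50.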

SMILES	Ki [1] [nM]	IC50 [2] [nM]
N#CC(CCCN1CCC(O)(c2ccc(Cl)cc2)CC1)c1cccc([N+](=O)[O-])c1 (configuration not stated)	510	
N#CC(CCCN1CCC(O)(c2ccc(F)cc2)CC1)(c1ccccc1)c1ccccc1	136	
COc1ccc(C(C#N)CCCN2CCC(O)(c3ccc(Cl)cc3)CC2)cc1 (configuration not stated)	359	
CCCCC1(O)CCN(CCCC(C#N)(c2ccccc2)c2ccccc2)CC1	4010	
N#CC(CCCN1CCC(O)(c2ccc(Cl)cc2)CC1)c1ccsc1 (configuration not stated)	236	9800
NCC(CCCN1CCC(O)(c2ccc(Cl)cc2)CC1)(c1ccccc1)c1ccccc1	244	
CCOc1ccc(C(C#N)CCCN2CCC(O)(c3ccc(Cl)cc3)CC2)cc1 (configuration not stated)	1420	
N#CC(CCCCl)(CCCN1CCC(O)(c2ccc(Cl)cc2)CC1)c1ccccc1 (configuration not stated)	51	8300
C[N+]1(CCCC(C#N)c2ccc3ccccc3c2)CCC(O)(c2ccc(Cl)cc2)CC1 (configuration not stated)	22	700
N#Cc1ccc(C2(O)CCN(CCCC(C#N)(c3ccccc3)c3ccccc3)CC2)cc1	92	10900
CN1C(=O)c2ccccc2C(C#N)(CCCN2CCC(O)(c3ccc(Cl)cc3)CC2)c2ccccc21 (configuration not stated)	32	3300
N#CC(CCCN1CCC(O)(c2ccc(Cl)cc2)CC1)c1ccccc1F (configuration not stated)	371	
N#CC(CCCN1CCC(O)(c2ccc(Cl)cc2)CC1)c1ccc(O)cc1 (configuration not stated)	975	
N#CC(CCCN1CCC(O)(c2ccc(Cl)cc2)CC1)c1cccc(O)c1 (configuration not stated)	156	9000
N#CC1(CCCN2CCC(O)(c3cccc(C(F)(F)F)c3)CC2)c2ccccc2CSc2ccccc21 (configuration not stated)	623	
N#CC(CCCN1CCC(O)(c2ccc(Cl)cc2)CC1)(c1ccccc1)c1ccccc1 [BERLEX COMPOUND]	52	2500
N#CC(CCCN1CCC(O)(c2cc(Cl)cc(Cl)c2)CC1)(c1ccccc1)c1ccccc1	1330	
N#CC(CCCN1CCC(O)(c2ccc(Cl)cc2)CC1)c1ccccc1Cl (configuration not stated)	306	
N#CC1(CCCN2CCC(O)(c3ccc(Cl)cc3)CC2)c2ccccc2C=Cc2ccccc21	56	5300
COC(=O)C(CCCN1CCC(O)(c2ccc(Cl)cc2)CC1)(c1ccccc1)c1ccccc1	406	
N#CC(CCCCN1CCC(O)(c2ccc(Cl)cc2)CC1)(c1ccccc1)c1ccccc1	78	1600
CCOC(=O)C(C#N)(CCCN1CCC(O)(c2ccc(Cl)cc2)CC1)c1ccccc1 (configuration not stated)	33	7000
N#CC1(CCCN2CCC(O)(c3ccc(Cl)cc3)CC2)c2ccccc2Oc2ccccc21	234	
O=C(NCC(CCCN1CCC(O)(c2ccc(Cl)cc2)CC1)(c1ccccc1)c1ccccc1)NC1CCNCC1	9	
N#Cc1ccccc1C(C#N)CCCN1CCC(O)(c2ccc(Cl)cc2)CC1 (configuration not stated)	98	5800

SMILES	Ki [1] [nM]	IC50 [2] [nM]
N#CC(CCCN1CCC(O)(c2ccc(Cl)cc2)CC1)(c1ccccc1)N1CCCCC1 (configuration not stated)	130	4800
N#CC(CCCN1CCC(O)(c2ccc(Cl)cc2)CC1)c1ccc(OCc2ccccc2)cc1 (configuration not stated)	3430	
Cn1cccc1C(C#N)CCCN1CCC(O)(c2ccc(Cl)cc2)CC1 (configuration not stated)	429	
N#CC(CCCN1CCC(O)(c2ccc(Cl)cc2)CC1)c1ccccc1Br (configuration not stated)	366	
COc1ccc(C2(O)CCN(CCCC(C#N)(c3ccccc3)c3ccccc3)CC2)cc1	347	
N#CC(CCCN1CCC(CO)(c2ccccc2)CC1)(c1ccccc1)c1ccccc1	7500	
N#CC(CCCN1CCC(O)(c2ccc3ccccc3c2)CC1)(c1ccccc1)c1ccccc1	715	
N#CC1(CCCN2CCC(O)(c3ccc(Cl)cc3)CC2)c2ccccc2C[S+]([O-])c2ccccc21 (stereo in doubt; 6q)	71	
N#CC(CCCN1CCC(O)(c2ccc(Cl)cc2)CC1)c1ccc(Cl)cc1 (configuration not stated)	463	
N#CC(CCCN1CCC(O)(c2ccc(Cl)cc2)CC1)c1ccccc1O (configuration not stated)	790	
N#CC(CCCN1CCC(O)(c2ccc(Cl)cc2)CC1)c1cccnc1 (configuration not stated)	1000	
N#CC(CCCN1CCC(O)(c2ccc(Cl)cc2)CC1)c1c(F)c(F)c(F)c(F)c1F (configuration not stated)	330	
COC(=O)C(C#N)(CCCN1CCC(O)(c2ccc(Cl)cc2)CC1)c1ccccc1 (configuration not stated)	53	
N#CC(CCCN1CCC(O)(c2ccc(C(F)(F)F)cc2)CC1)(c1ccccc1)c1ccccc1	153	
N#CC(CCCN1CCC(O)(c2ccc(I)cc2)CC1)(c1ccccc1)c1ccccc1	233	
N#CC1(CCCN2CCC(O)(c3ccccc3)CC2)c2ccccc2CSc2ccccc21 (configuration not stated)	203	
N#CC1(CCCN2CCC(O)(c3ccc(Cl)cc3)CC2)c2ccccc2C[S+]([O-])c2ccccc21 (stereo in doubt; 6p)	54	
N#CC1(CCCN2CCC(O)(c3ccc(Cl)cc3)CC2)c2ccccc2CCc2ccccc21	45	7700
N#CC1(CCCN2CCC(O)(c3ccc(Cl)c(C(F)(F)F)c3)CC2)c2ccccc2CSc2ccccc21 (configuration not stated)	224	
N#CC(CCCN1CCC(O)(c2ccc(Cl)cc2)CC1)c1ccccc1 (configuration not stated)	54	
N#CC1(CCCN2CCC(O)(c3ccc(Cl)cc3)CC2)c2ccccc2COc2ccccc21 (configuration not stated)	34	7700
N#CC(CCCN1CCC(O)(c2ccccn2)CC1)(c1ccccc1)c1ccccc1	906	
COc1cc(C(C#N)CCCN2CCC(O)(c3ccc(Cl)cc3)CC2)cc(OC)c1OC (configuration not stated)	497	
CCC(C#N)(CCCN1CCC(O)(c2ccc(Cl)cc2)CC1)c1ccccc1 (configuration not stated)	93	
C[N+]1(CCCC(c2ccccc2)c2ccccc2)CCC(O)(c2ccc(Cl)cc2)CC1 (configuration not stated)	6	1800

SMILES	Ki [1] [nM]	IC50 [2] [nM]
N#CC1(CCCN2CCC(O)(Cc3ccccc3)CC2)c2ccccc2CSc2ccccc21 (configuration not stated)	405	
N#CC(CCCN1CCC(O)(c2cccnc2)CC1)(c1ccccc1)c1ccccc1	206	
N#CC(CCCN1CCC(O)(c2ccc(Cl)cc2)CC1)c1ccc(F)cc1 (configuration not stated)	533	
N#CCC(C#N)(CCCN1CCC(O)(c2ccc(Cl)cc2)CC1)c1ccccc1 (configuration not stated)	125	3200
CN(C)c1ccc(C2(O)CCN(CCCC(C#N)(c3ccccc3)c3ccccc3)CC2)cc1	1160	
Cc1ccccc1C1(O)CCN(CCCC2(C#N)c3ccccc3CSc3ccccc32)CC1 (configuration not stated)	164	
N#CC(CCCN1CCC(O)(c2ccc(Cl)cc2)CC1)(c1ccccc1)C1CCCCC1 (configuration not stated)	400	
OC1(c2ccc(Cl)cc2)CCN(CCCC(c2ccccc2)c2ccccc2)CC1	116	8700
N#CC(CCN1CCC(O)(c2ccc(Cl)cc2)CC1)(c1ccccc1)c1ccccc1	4060	400
N#CC(CCCCCN1CCC(O)(c2ccc(Cl)cc2)CC1)(c1ccccc1)c1ccccc1	99	5600
COc1ccc(C(C#N)CCCN2CCC(O)(c3ccc(Cl)cc3)CC2)cc1Br (configuration not stated)	74	1900
N#CC(CCCN1CCC(O)(c2ccc(Cl)cc2)CC1)c1cccc(Oc2ccccc2)c1 (configuration not stated)	908	
N#CC(CCCN1CCC(O)(c2cccc(Cl)c2)CC1)(c1ccccc1)c1ccccc1	385	
N#CC(CCCN1CCC(O)(c2ccc(Cl)cc2)CC1)c1ccccn1 (configuration not stated)	584	
N#CC(CCCN1CCC(O)(c2cccs2)CC1)(c1ccccc1)c1ccccc1	1020	
N#CC1(CCCN2CCC(O)(c3ccc(F)cc3)CC2)c2ccccc2CSc2ccccc21 (configuration not stated)	44	3000
N#CC1(CCCN2CCC(O)(c3ccc(Br)cc3)CC2)c2ccccc2Cc2ccccc21	29	
C[N+]1(CCCC(C#N)(c2ccccc2)c2ccccc2)CCC(O)(c2ccc(Cl)cc2)CC1 (configuration not stated)	8	
N#CC(CCCN1CCC(O)(c2ccc(Cl)cc2)CC1)c1ccc2ccccc2c1 (configuration not stated)	206	7100
N#CC1(CCCN2CCC(O)(c3ccc(Cl)cc3)CC2)c2ccccc2CSc2ccccc21 (configuration not stated)	24	7000
CC(C#N)(CCCN1CCC(O)(c2ccc(Cl)cc2)CC1)c1ccccc1 (configuration not stated)	460	
N#CC(CCCN1CCC(O)(c2ccc(Cl)cc2)CC1)c1cccs1 (configuration not stated)	128	8400
N#CC1(CCCN2CCC(O)(c3ccc(Br)cc3)CC2)c2ccccc2CSc2ccccc21 (configuration not stated)	22	
